Source: ChEMBL document CHEMBL1145214, “Synthesis, structure-activity relationships at the GABA(A) receptor in rat brain, and differential electrophysiological profile at the recombinant human GABA(A) receptor of a series of substituted 1,2-diphenylimidazoles” (J Med Chem, 2005)

Key:
[1] = molecular target: GABA A receptor alpha-2/beta-2/gamma-2 (Homo sapiens) (UniProt P47870+P18507+P47869); assay: Maximal efficacy for GABA-evoked chloride currents mediated by human Gamma-aminobutyric acid GABA-A receptor alpha2-beta2-gamma2L expressed in Xenopus oocytes; type: cell-based; conditions: Oocyte
Procedure, shortened: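 Human α2β2γ2L cDNAs, 1.5 ng total in 30 nL at a 1:1:1 ratio, injected into the animal pole of oocytes. Oocytes held at 15 °C in supplemented modified Barth's solution, pH 7.5. Compounds were applied for 60 s together with GABA at EC10 (10% of the 10 mM GABA maximum), final DMSO ≤0.1%. Readout was % potentiation of Cl- current from concentration-response curves.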

[2] = molecular target: T1, GABA A receptor alpha-2/beta-2/gamma-2 (Homo sapiens, UniProt P18507+P47869+P47870); assay: Effective concentration against GABA-evoked chloride currents mediated by human Gamma-aminobutyric acid GABA-A receptor alpha2-beta2-gamma2L expressed in Xenopus oocytes; type: cell-based, Oocyte
T1 sequence (P47870 whole entry): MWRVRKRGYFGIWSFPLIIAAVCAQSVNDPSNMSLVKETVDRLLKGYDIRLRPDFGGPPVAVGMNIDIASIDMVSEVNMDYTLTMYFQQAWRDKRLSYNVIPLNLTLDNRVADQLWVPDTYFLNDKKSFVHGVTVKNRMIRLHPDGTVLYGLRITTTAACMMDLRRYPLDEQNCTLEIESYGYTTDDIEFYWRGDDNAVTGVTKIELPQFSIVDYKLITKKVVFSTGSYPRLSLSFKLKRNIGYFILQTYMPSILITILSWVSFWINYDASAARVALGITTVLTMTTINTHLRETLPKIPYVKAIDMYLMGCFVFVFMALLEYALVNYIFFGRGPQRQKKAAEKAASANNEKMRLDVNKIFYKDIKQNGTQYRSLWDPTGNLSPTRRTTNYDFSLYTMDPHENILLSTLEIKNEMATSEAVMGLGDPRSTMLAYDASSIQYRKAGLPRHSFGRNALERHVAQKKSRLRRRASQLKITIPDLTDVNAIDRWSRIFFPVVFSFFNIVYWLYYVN
T1 sequence (P18507 whole entry): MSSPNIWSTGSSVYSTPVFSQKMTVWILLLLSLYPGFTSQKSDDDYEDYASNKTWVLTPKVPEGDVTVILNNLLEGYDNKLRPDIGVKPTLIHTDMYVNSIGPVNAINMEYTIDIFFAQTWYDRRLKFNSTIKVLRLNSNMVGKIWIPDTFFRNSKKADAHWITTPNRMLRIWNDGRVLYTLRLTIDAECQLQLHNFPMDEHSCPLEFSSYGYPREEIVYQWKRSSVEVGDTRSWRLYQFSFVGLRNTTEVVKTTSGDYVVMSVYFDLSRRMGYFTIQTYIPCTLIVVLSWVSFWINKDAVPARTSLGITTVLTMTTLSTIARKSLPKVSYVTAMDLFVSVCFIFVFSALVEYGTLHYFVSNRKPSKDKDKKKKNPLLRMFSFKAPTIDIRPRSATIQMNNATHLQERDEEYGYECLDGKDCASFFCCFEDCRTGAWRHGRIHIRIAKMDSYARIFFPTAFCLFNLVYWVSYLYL
T1 sequence (P47869 whole entry): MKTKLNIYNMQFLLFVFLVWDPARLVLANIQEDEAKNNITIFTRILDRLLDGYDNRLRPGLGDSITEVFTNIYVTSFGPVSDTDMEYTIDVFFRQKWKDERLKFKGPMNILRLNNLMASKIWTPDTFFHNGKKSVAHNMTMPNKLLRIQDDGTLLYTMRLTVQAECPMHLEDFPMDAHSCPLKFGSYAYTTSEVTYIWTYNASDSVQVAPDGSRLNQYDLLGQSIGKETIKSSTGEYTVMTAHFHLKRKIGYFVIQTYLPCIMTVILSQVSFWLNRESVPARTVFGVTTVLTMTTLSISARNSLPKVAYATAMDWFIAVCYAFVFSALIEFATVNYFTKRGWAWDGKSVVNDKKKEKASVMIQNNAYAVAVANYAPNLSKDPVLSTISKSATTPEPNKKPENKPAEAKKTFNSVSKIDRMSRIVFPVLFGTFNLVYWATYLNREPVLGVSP
Procedure, shortened: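 Human α2β2γ2L cDNAs, 1.5 ng total in 30 nL at a 1:1:1 ratio, injected into the animal pole of oocytes. Oocytes held at 15 °C in supplemented modified Barth's solution, pH 7.5. Readout was % potentiation of Cl- current from concentration-response curves.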

[3] = Effective concentration required for reversible loss of righting reflex in Xenopus laevis tadpoles; type: functional, Tadpole

Row | SMILES | Maximal efficacy [1] [%] | EC50 [2] [nM] | EC50 [3] [nM]
1 | Cc1cn(-c2ccccc2)c(-c2ccccc2)n1 | -25 |  | 
2 | O=C(OCCN1CCCCC1)c1cn(-c2ccc(Cl)cc2Cl)c(-c2ccc(Br)cc2)n1 | -14 |  | 
3 | CCOC(=O)c1cn(-c2cccc(Cl)c2)c(-c2ccccc2)n1 | 350 | 3000 | 
4 | CCOC(=O)c1cn(-c2ccc(Cl)cc2Cl)c(-c2ccc([N+](=O)[O-])cc2)n1 | 413 | 2400 | 
5 | CCCC(C)C1(CC)C(=O)NC(=O)NC1=O (stereo unspecified) [PENTOBARBITAL] | 214 | 50000 | 
6 | CCOC(=O)c1cn(-c2ccc(Cl)cc2)c(-c2ccc(Cl)cc2)n1 | 302 | 1500 | 
7 | CCOC(=O)c1cn(-c2ccc(Cl)cc2Cl)c(-c2ccc(N)cc2)n1 | 406 | 4300 | 
8 | CCOC(=O)c1cn(-c2ccc(Cl)cc2Cl)c(-c2ccc(OC)cc2)n1 | 362 | 1900 | 
9 | CCCOC(=O)c1cn(-c2ccc(Cl)cc2Cl)c(-c2ccc(Br)cc2)n1 | 537 | 1700 | 
10 | CCN(CC)C(=O)c1cn(-c2ccc(Cl)cc2Cl)c(-c2ccc(Cl)cc2)n1 | 32.4 | 4400 | 
11 | CCOC(=O)c1cncn1[C@H](C)c1ccccc1 [ETOMIDATE] | 501 |  | 2300
12 | CC(=O)[C@H]1CC[C@H]2[C@@H]3CC[C@H]4C[C@H](O)CC[C@]4(C)[C@H]3C(=O)C[C@]12C | 322 |  | 
13 | CCOC(=O)c1cn(-c2ccccc2)c(-c2ccc(OC)cc2)n1 | 369 | 9100 | 
14 | COC(=O)c1cn(-c2ccc(Cl)cc2Cl)c(-c2ccc(Br)cc2)n1 | 258 | 3400 | 
15 | CCOC(=O)c1cn(-c2ccc(Cl)c(Cl)c2)c(-c2ccc(Cl)cc2)n1 | 521 | 2300 | 
16 | CC(C)c1cccc(C(C)C)c1O [PROPOFOL] | 461 | 11200 | 1900
17 | CCOC(=O)c1cn(-c2ccc(Cl)cc2Cl)c(-c2ccc(I)cc2)n1 | 180 | 450 | 
18 | CCOC(=O)c1cn(-c2ccc(Cl)cc2Cl)c(-c2ccccc2)n1 | 508 | 1800 | 
19 | CN1CCN(C(=O)c2cn(-c3ccc(Cl)cc3Cl)c(-c3ccc(Cl)cc3)n2)CC1 | 58.2 | 1300 | 
20 | CCOC(=O)c1cn(-c2ccc(Cl)cc2Cl)c(-c2ccc(C)cc2)n1 | 568 | 1000 | 
21 | CCOC(=O)c1cn(-c2ccccc2)c(-c2ccccc2)n1 | 638 | 6400 | 
22 | CCOC(=O)c1cn(-c2ccc(F)cc2)c(-c2ccc(F)cc2)n1 | 569 | 3100 | 
23 | CCOC(=O)c1cn(-c2ccc(Cl)cc2Cl)c(-c2ccc(Cl)cc2)n1 | 390 | 600 | 1200
24 | CCOC(=O)c1cn(-c2ccc(Cl)cc2Cl)c(-c2ccc(NC(C)=O)cc2)n1 | 209 | 19000 | 
25 | CCOC(=O)c1cn(-c2ccc(Cl)cc2Cl)c(-c2ccc(Br)cc2)n1 | 388 | 190 | 
26 | c1ccc(-c2nccn2-c2ccccc2)cc1 | -5.3 |  | 
27 | CCOC(=O)c1cn(-c2ccccc2)c(-c2ccc(Cl)cc2)n1 | 458 | 4200 | 
28 | O=C(O)c1cn(-c2ccc(Cl)cc2Cl)c(-c2ccc(Cl)cc2)n1 | 256 | 8700 | 
29 | CCOC(=O)c1cn(-c2ccccc2)c(-c2ccc(C)cc2)n1 | 625 | 4100 | 
